Measured values published in ChEMBL document CHEMBL3853331, “Preparation, Antiepileptic Activity, and Cardiovascular Safety of Dihydropyrazoles as Brain-Penetrant T-Type Calcium Channel Blockers” (J Med Chem, 2016).
Converted amounts (≈) assume the structure as drawn.

Key:
[1] = Aqueous solubility of the compound at pH 4 by UV-HPLC method; format: physicochemical
Method in brief: (§1)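 Compound dispensed from a 10 mM DMSO stock and the solvent evaporated. Residue stirred 24 h at room temperature in buffer: citrate (55 mM) pH 4.0 or phosphate (67 mM) pH 7.0. Mixture filtered by centrifugation. Filtrate concentration measured by HPLC-UV against calibration solutions.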

[2] = Aqueous solubility of the compound at pH 7 by UV-HPLC method; format: physicochemical; method in brief: as §1
[3] = biological target: T1, Voltage-dependent T-type calcium channel subunit alpha-1G (Homo sapiens, UniProt O43497); experiment: Inhibition of T-type calcium channel Cav3.1 (unknown origin) expressed in HEK293 cells assessed as calcium influx by Fluo-4-AM dye-based FLIPR assay; format: cell-based
T1 sequence (O43497 whole entry): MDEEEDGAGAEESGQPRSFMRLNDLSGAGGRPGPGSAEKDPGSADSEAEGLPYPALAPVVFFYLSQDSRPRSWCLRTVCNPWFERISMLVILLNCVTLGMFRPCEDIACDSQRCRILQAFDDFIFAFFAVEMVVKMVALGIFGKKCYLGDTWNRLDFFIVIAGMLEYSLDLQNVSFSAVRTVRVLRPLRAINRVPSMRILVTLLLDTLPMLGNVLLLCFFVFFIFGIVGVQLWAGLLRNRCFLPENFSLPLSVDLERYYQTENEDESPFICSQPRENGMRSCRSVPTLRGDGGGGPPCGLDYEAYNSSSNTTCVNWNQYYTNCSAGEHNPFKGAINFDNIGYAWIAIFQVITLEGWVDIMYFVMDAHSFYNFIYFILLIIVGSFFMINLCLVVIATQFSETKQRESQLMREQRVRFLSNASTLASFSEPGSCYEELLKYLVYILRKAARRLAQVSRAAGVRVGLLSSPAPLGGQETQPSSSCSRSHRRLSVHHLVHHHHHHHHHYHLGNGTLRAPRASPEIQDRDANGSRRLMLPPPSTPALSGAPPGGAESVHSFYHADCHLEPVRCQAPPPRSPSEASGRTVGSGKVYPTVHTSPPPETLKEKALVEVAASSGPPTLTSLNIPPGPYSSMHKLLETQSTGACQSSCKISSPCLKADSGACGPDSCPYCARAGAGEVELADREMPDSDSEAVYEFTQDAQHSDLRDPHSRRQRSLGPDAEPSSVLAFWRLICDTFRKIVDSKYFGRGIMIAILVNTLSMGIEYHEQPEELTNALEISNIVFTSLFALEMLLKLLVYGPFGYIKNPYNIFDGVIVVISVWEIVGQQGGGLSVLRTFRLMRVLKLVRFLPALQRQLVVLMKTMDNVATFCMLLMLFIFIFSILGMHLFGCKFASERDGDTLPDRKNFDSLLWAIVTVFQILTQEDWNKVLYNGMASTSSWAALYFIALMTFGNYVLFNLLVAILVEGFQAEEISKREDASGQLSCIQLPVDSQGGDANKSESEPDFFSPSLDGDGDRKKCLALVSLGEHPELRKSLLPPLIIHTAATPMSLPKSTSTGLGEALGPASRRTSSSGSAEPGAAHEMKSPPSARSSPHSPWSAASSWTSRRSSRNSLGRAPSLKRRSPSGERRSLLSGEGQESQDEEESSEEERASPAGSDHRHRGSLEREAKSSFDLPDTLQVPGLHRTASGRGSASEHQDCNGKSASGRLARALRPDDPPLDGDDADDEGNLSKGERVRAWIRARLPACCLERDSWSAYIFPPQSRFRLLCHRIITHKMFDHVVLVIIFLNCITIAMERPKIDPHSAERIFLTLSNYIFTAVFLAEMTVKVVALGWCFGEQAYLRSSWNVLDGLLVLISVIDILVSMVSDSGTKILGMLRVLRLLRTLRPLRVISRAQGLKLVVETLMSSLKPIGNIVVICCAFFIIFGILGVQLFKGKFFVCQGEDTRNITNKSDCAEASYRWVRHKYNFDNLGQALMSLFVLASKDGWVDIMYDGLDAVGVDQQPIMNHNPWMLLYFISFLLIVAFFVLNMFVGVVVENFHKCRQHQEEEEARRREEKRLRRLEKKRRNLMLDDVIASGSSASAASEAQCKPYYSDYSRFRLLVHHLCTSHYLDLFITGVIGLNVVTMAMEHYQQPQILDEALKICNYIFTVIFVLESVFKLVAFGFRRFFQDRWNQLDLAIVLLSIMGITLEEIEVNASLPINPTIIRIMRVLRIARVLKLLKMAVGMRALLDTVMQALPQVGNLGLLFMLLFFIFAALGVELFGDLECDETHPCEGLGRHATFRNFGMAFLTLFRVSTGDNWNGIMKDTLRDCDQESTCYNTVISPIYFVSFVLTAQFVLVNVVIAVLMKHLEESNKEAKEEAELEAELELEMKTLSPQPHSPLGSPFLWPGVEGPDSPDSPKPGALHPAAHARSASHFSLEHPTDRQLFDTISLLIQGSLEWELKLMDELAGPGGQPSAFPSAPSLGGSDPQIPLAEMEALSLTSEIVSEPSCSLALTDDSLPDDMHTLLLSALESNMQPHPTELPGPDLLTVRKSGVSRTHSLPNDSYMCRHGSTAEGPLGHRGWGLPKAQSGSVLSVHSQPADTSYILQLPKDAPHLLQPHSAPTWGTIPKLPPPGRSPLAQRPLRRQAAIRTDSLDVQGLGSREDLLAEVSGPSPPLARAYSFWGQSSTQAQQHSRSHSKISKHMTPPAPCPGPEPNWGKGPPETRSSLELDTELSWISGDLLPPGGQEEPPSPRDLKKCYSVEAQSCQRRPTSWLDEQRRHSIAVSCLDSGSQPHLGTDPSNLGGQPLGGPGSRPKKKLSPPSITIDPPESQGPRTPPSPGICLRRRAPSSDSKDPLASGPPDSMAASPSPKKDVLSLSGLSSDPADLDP
Method in brief: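 HEK293 cells stably expressing the channel, seeded overnight and loaded 1 h at 37°C with 3 µM Fluo-4-AM. Compounds given as a 3-fold dilution series from 10 µM to 0.05 nM and incubated 3 min. For T-type channels, dilutions in TEAC buffer and stimulation with 10 mM final CaCl2. For Cav1.2, dilutions in assay buffer and stimulation with 20 mM final KCl. IC50 from area under the fluorescence trace against vehicle; mean of at least two experiments.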

[4] = biological target: T1, Voltage-dependent T-type calcium channel subunit alpha-1G; experiment: Inhibition of human T-type calcium channel Cav3.1 expressed in CHO cells assessed as inhibition of calcium tail current at -60 mV holding potential measured after 150 secs by QPatch assay; format: cell-based
Method in brief: (§2)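 CHO cells stably expressing human Cav3.1, Cav3.2 or Cav3.3, automated QPatch recording. 3-ms depolarization to +20 mV from a holding potential of -90 or -60 mV. Ca2+ tail current measured at -60 mV. Cs-glutamate internal and TEA-Cl external solution with 5 mM Ca2+. Effect read 150 s after application.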

[5] = biological target: T1, Voltage-dependent T-type calcium channel subunit alpha-1G; experiment: Inhibition of human T-type calcium channel Cav3.1 expressed in CHO cells assessed as inhibition of calcium tail current at -90 mV holding potential measured after 150 secs by QPatch assay; format: cell-based; method in brief: as §2
[6] = biological target: Voltage-dependent T-type calcium channel subunit alpha-1H (Homo sapiens, UniProt O95180); experiment: Inhibition of human T-type calcium channel Cav3.2 expressed in CHO cells assessed as inhibition of calcium tail current at -60 mV holding potential measured after 150 secs by QPatch assay; format: cell-based; method in brief: as §2
[7] = biological target: Voltage-dependent T-type calcium channel subunit alpha-1I (Homo sapiens, UniProt Q9P0X4); experiment: Inhibition of human T-type calcium channel Cav3.3 expressed in CHO cells assessed as inhibition of calcium tail current at -90 mV holding potential measured after 150 secs by QPatch assay; format: cell-based; method in brief: as §2
Chain of Voltage-dependent T-type calcium channel subunit alpha-1I (Q9P0X4 whole entry): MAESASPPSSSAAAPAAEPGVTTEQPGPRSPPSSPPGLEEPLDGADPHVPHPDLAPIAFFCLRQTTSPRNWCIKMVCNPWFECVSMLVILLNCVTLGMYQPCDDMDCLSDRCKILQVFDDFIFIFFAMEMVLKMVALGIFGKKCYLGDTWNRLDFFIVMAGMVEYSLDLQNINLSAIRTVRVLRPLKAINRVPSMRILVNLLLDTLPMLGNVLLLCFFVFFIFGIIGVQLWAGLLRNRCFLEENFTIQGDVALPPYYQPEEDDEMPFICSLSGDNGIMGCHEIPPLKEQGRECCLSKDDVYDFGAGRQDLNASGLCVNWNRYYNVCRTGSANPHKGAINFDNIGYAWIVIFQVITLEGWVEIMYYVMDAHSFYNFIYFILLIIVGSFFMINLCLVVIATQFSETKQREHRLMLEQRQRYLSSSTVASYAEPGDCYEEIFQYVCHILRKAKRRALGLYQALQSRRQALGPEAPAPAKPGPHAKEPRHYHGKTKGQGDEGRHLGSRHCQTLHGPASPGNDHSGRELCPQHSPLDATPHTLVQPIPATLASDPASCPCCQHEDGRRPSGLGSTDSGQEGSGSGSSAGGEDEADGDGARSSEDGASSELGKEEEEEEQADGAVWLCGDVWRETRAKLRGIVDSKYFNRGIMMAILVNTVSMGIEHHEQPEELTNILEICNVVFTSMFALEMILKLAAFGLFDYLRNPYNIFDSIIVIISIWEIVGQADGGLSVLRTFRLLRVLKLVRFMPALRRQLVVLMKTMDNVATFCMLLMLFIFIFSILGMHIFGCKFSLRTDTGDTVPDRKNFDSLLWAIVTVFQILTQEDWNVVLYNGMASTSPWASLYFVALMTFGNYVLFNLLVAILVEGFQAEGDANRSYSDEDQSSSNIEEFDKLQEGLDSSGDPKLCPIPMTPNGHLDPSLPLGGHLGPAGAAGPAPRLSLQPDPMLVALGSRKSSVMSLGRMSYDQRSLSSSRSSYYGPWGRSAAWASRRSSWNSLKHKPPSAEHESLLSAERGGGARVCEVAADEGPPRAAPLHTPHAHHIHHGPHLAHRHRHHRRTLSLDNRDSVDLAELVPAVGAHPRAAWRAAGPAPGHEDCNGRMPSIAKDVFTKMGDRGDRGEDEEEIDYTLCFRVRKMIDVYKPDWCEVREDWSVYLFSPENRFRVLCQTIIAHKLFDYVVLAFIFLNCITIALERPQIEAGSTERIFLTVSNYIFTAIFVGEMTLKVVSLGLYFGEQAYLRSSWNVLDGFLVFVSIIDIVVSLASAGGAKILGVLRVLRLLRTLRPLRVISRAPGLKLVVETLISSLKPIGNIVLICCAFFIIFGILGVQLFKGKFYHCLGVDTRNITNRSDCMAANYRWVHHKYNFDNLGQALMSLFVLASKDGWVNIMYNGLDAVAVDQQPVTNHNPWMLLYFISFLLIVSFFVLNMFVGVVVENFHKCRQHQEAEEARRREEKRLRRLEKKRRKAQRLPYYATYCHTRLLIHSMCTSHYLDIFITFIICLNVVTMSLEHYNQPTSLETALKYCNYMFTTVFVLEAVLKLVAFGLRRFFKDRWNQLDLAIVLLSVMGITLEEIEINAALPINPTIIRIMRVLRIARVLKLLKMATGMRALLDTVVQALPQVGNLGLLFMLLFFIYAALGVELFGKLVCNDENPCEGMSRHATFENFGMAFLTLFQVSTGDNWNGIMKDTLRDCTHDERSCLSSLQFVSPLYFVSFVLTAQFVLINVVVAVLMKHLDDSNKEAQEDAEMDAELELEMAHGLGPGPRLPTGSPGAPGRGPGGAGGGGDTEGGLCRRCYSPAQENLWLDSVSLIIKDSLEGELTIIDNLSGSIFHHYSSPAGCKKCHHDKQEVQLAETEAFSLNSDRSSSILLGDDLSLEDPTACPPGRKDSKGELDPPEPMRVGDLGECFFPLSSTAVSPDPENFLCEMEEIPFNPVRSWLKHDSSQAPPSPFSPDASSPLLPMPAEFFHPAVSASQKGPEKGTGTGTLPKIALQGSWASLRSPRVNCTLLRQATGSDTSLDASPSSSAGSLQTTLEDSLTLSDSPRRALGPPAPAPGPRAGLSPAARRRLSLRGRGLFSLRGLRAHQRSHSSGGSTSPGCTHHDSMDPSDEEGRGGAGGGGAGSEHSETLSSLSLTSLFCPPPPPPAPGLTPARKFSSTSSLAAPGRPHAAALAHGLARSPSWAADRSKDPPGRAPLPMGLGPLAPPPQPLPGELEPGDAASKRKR

[8] = organism: Rattus norvegicus; experiment: Inhibition of Wistar rat brain neuronal sodium channel assessed as peak inward current at 10 uM measured during last peak
Method in brief: (§3)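 Cortical neurons from E18 Wistar rat embryos, cultured 9-15 days, recorded by manual patch clamp from a holding potential of -80 mV. K+ currents: one 50-ms step to 0 mV, fast as peak outward and slow as end-of-pulse current. Na+ currents: train of fifteen 10-ms steps to 0 mV, peak inward current read at the first and last pulses. Effects read at least 180 s after application.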

[9] = organism: Rattus norvegicus; experiment: Inhibition of Wistar rat brain potassium channel at 10 uM assessed as reduction in fast potassium current at -80 mV holding potential measured after 180 secs; method in brief: as §3
[10] = organism: Rattus norvegicus; experiment: Inhibition of Wistar rat brain potassium channel at 10 uM assessed as reduction in slow potassium current at -80 mV holding potential measured after 180 secs; method in brief: as §3
[11] = biological target: T2, Cytochrome P450 3A4 (Homo sapiens, UniProt P08684); experiment: Inhibition of CYP3A4 (unknown origin) using midazolam as substrate; format: ADME
T2 sequence (P08684 whole entry): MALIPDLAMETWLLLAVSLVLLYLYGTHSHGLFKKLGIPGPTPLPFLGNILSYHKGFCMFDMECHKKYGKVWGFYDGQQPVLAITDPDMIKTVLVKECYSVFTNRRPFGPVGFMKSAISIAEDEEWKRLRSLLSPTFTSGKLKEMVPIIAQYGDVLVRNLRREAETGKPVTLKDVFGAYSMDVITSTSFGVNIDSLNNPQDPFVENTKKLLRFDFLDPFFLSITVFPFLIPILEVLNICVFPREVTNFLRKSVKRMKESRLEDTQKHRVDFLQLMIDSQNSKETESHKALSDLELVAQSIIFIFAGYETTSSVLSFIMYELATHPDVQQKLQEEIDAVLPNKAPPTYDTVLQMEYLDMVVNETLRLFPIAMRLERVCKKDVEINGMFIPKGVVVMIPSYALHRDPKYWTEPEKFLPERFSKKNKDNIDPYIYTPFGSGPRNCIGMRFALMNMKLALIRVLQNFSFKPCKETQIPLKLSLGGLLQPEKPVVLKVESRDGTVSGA

[12] = biological target: T2, Cytochrome P450 3A4; experiment: Inhibition of CYP3A4 (unknown origin) using testosterone as substrate; format: ADME
[13] = Metabolic stability in human microsomes measured per mg protein; format: ADME, Microsome
[14] = Metabolic stability in rat microsomes measured per mg protein; format: ADME, Microsome
[15] = Fraction unbound in human plasma; format: ADME, cell-free
[16] = Clearance in Wistar rat plasma at 0.2 mg/kg, iv; format: ADME, organism-based
Method in brief: (§4)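 Male Wistar rats dosed iv at 0.2 mg/kg or po at 2 mg/kg. In the inhibited arm, the broad CYP inhibitor aminobenzotriazol was given orally 2 h before dosing. Clearance, Vss and half-life derived from plasma concentrations after the iv dose; Cmax and Tmax from the po dose.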

[17] = Volume of distribution at steady state in Wistar rat plasma at 0.2 mg/kg, iv; format: ADME, organism-based; conditions: read-out: Vdss
[18] = Volume of distribution at steady state in Wistar rat plasma at 0.2 mg/kg, iv administered 2 hrs after aminobenzotriazol-treatment; format: ADME, organism-based; conditions: read-out: Vdss
Method in brief: (§5)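 Rats dosed orally with the CYP inhibitor aminobenzotriazol 2 h before the iv dose of 0.2 mg/kg. Oral dose was 2 mg/kg.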

[19] = Half life in Wistar rat plasma at 0.2 mg/kg, iv; format: ADME, organism-based; method in brief: as §4
[20] = Half life in Wistar rat plasma at 0.2 mg/kg, iv administered 2 hrs after aminobenzotriazol-treatment; format: ADME, organism-based; method in brief: as §4
[21] = Cmax in Wistar rat plasma at 2 mg/kg, po administered 2 hrs after aminobenzotriazol-treatment; format: ADME, organism-based; set-up: dose 2 mg/kg, route oral; method in brief: as §4
[22] = Tmax in Wistar rat plasma at 2 mg/kg, po; format: ADME, organism-based
[23] = Tmax in Beagle dog plasma at 10 mg/kg, po; format: ADME, organism-based, Canis lupus familiaris
[24] = Oral bioavailability in Wistar rat plasma at 2 mg/kg administered 2 hrs after aminobenzotriazol-treatment; format: ADME, organism-based; method in brief: as §5
[25] = Plasma concentration in Wistar rat at 100 mg/kg, po measured after 1 hr; format: ADME, organism-based
[26] = Plasma concentration in Wistar rat at 10 mg/kg, po measured after 1 hr; format: ADME, organism-based
[27] = Drug uptake in Wistar rat brain at 30 mg/kg, po measured after 1 hr; format: ADME, organism-based; conditions: read-out: Drug uptake
Method in brief: (§6)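 Male Wistar rats given oral doses of 10, 30 or 100 mg/kg. Plasma, brain and CSF collected at 1 h, and at 3 h for the 10 mg/kg dose; compound concentrations measured in each.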

[28] = Drug uptake in Wistar rat brain at 10 mg/kg, po measured after 1 hr; format: ADME, organism-based; conditions: read-out: Drug uptake; method in brief: as §6
[29] = tested on: Rattus norvegicus; experiment: Cardiovascular toxicity in spontaneously hypertensive rat assessed as decrease in mean […] pressure at 100 mg/kg, po by telemetry method; format: organism-based; conditions: in vivo
Method in brief: (§7)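 Conscious, freely moving male spontaneously hypertensive rats with telemetry recording MAP, HR and ECG. Single oral dose (5 ml/kg) given as a suspension in 0.5% w/v methylcellulose in water, in the morning during the sleep phase. Vehicle controls run in parallel, n = 8 per group.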

[30] = tested on: Rattus norvegicus; experiment: Cardiovascular toxicity in spontaneously hypertensive rat assessed as reduction in mean […] pressure after 18 hrs at 100 mg/kg, po; format: organism-based; conditions: in vivo; method in brief: as §7
[31] = tested on: Rattus norvegicus; experiment: Cardiotoxicity in rat assessed as QT prolongation at 100 mg/kg by electrophysiology method; format: toxicity, organism-based; conditions: in vivo; method in brief: as §7
[32] = Unbound drug level in Wistar rat brain at 100 mg/kg, po measured after 1 hr; format: ADME, organism-based; conditions: in vivo
[33] = Drug uptake in Wistar rat assessed as unbound drug level measured after 1 hr; format: ADME; conditions: in vivo
[34] = tested on: Rattus norvegicus; experiment: Anticonvulsant activity in WAG/Rij rat model of generalized nonconvulsive absence-like epilepsy assessed as decrease in spontaneous seizures at 100 mg/kg, po administered as single dose at beginning of nocturnal active phase measured over 4 hrs by radiotelometry relative to vehicle control

solubility [1]: 33 µg/mL (≈ 87.2 µM)
solubility [2]: 2 µg/mL (≈ 5.29 µM)
IC50 [3]: 29 nM
IC50 [4]: 450 nM
IC50 [5]: 1800 nM
IC50 [6]: 220 nM
IC50 [7]: 7000 nM
inhibition [8]: 26%
inhibition [9]: 18%
inhibition [10]: 3%
IC50 [11]: 18000 nM
IC50 [12]: 1800 nM
microsomal CLint [13]: 21 µL/min/mg
microsomal CLint [14]: 104 µL/min/mg
fraction unbound [15]: 0.02
clearance [16]: 110 mL/min/kg
Vd [17]: 23 L/kg
Vd [18]: 17 L/kg
half-life [19]: 7.1 h
half-life [20]: 120 h
Cmax [21]: 150 nM
Tmax [22]: 0.25 h
Tmax [23]: 0.75 h
bioavailability [24]: 100%
concentration at 1 h [25]: 1230 nM
concentration at 1 h [26]: 270 nM
concentration at 1 h [27]: 2570 nM
concentration at 1 h [28]: 800 nM
Drug uptake(free) [32]: 128 nM
Drug uptake(free) [33]: 37 nM
Compound: O=C(Nc1ccc(F)cc1)N1N=C(c2ccncc2)CC1c1ccc(F)cc1 (centres undefined)
Activity [29]: 12 mmHg
Activity [30]: Non-Toxic
Activity [31]: Non-Toxic
inhibition in vivo at 100 mg/kg [34]: > 99%
